pEC50: −log10 of the molar value.
How the values were obtained:
[1] = molecular target: 5-hydroxytryptamine receptor 2B (Homo sapiens, UniProt P41595); test: Agonist activity at recombinant human 5-HT2B receptor expressed in HEK293E cells assessed as induction of intracellular Ca2+ levels after 90 secs by Fluo-4-dye based FLIPR assay; type: cell-based, HEK293
Summary of the method: (§1)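 HEK293E cells stably expressing human receptor (VNV isoform for 5-HT2C; ~400−795 fmol/mg protein), grown in DMEM with 10% dialyzed FBS and G418. Cells plated at 20 000/well in serum-free DMEM overnight at 37 °C, then loaded 1 h at room temperature with 5 μM Fluo-4 in HBSS/25 mM HEPES. Eleven compound concentrations added on FLIPR, Ca2+ signal read for 90 s. EC50 from a four-parameter logistic fit, at least triplicate.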

[2] = molecular target: 5-hydroxytryptamine receptor 2A (Homo sapiens, UniProt P28223); test: Agonist activity at recombinant human 5-HT2A receptor expressed in HEK293E cells assessed as induction of intracellular Ca2+ levels after 90 secs by Fluo-4-dye based FLIPR assay; type: cell-based, HEK293; summary of the method: as §1
Sequence of 5-hydroxytryptamine receptor 2A (P28223 whole entry): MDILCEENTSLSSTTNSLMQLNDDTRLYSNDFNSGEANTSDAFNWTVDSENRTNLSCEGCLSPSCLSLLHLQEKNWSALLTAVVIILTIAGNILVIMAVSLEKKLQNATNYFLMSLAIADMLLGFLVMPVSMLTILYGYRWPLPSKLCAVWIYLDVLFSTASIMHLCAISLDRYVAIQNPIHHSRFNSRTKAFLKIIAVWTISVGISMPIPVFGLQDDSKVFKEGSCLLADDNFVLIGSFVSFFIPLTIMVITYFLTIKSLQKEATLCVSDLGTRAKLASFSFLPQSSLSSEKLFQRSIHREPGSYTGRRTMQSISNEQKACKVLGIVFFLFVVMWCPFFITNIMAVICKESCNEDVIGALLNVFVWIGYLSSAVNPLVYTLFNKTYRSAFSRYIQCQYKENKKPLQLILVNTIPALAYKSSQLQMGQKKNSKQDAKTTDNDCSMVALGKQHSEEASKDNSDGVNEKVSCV

[3] = molecular target: T1, 5-hydroxytryptamine receptor 2C (Homo sapiens) (UniProt P28335); test: Intrinsic activity at recombinant human 5-HT2C receptor expressed in HEK293E cells assessed as induction of intracellular Ca2+ levels after 90 secs by Fluo-4-dye based FLIPR assay relative to serotonin; type: functional, cell-based; settings: HEK293
T1 sequence (whole entry): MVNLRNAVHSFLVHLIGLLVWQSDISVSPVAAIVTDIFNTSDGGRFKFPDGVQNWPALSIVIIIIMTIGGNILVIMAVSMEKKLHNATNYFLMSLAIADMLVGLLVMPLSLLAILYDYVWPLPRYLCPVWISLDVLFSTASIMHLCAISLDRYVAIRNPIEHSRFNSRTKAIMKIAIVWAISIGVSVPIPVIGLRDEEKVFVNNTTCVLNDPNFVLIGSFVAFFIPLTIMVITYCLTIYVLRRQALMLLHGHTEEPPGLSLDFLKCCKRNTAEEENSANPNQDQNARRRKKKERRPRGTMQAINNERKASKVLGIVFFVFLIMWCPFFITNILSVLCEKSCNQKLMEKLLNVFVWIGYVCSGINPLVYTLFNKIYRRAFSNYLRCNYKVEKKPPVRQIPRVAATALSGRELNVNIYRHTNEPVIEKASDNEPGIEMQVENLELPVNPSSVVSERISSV
Summary of the method: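 FLIPR Fluo-4 Ca2+ assay in HEK293E cells stably expressing the human receptor (VNV isoform for 5-HT2C), eleven-point concentration series, 90 s read. Response normalized to 3 μM serotonin on the same plate (defined as IA = 1). Intrinsic activity taken from a four-parameter logistic fit.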

[4] = molecular target: T2, 5-hydroxytryptamine receptor 2C (Homo sapiens, UniProt P28335); test: Agonist activity at recombinant human 5-HT2C receptor expressed in HEK293E cells assessed as induction of intracellular Ca2+ levels after 90 secs by Fluo-4-dye based FLIPR assay; type: functional, cell-based, HEK293; summary of the method: as §1
T2 sequence (P28335 whole entry): T1 sequence (whole entry)

[5] = Metabolic stability in human liver microsomes assessed as parent compound remaining at […] after 10 mins; type: ADME, microsome; settings: read-out: Stability
[6] = Metabolic stability in rat liver microsomes assessed as parent compound remaining at […] after 10 mins; type: ADME, microsome; settings: read-out: Stability

Sequence of 5-hydroxytryptamine receptor 2B (P41595 whole entry, canonical isoform): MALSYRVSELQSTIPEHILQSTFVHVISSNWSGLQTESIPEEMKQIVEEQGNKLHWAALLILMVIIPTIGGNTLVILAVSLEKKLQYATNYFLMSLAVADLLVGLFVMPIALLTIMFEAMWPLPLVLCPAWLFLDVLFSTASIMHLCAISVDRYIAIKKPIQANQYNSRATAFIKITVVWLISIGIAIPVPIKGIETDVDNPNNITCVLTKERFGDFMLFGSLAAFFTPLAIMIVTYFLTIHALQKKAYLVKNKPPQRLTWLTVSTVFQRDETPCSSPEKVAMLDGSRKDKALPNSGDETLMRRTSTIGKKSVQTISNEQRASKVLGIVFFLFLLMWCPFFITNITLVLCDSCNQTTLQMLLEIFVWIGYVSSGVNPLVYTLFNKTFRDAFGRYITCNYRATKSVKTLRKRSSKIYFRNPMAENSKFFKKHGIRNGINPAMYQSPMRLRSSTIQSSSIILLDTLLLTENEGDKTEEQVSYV

SMILES | pEC50 [1] | pEC50 [2] | Intrinsic activity [3] | pEC50 [4] | remaining at 10 min [5] | remaining at 10 min [6]
Cc1nn(-c2cccc3ccccc23)nc1C(=O)N1CCC(CO)CC1 | < 5.00 | < 5.00 | 1 | 6.41 to 6.48 | 58% | 24%
O=C(c1cnc(-c2cccc3ccccc23)s1)N1CCOCC1 | < 5.00 | < 5.00 | 0.6 | 5.64 to 5.82 | – | –
Cc1cc(-c2cccc3ccccc23)sc1C(=O)N1CCC(CO)CC1 | < 5.00 | < 5.30 | 1 | 7.70 | 87% | 20%
Cc1sc(-c2cccc3ccccc23)cc1C(=O)N1CCC(CO)CC1 | < 5.00 | < 5.00 | 0.8 | 6.92 to 7.33 | 66% | 23%
COCCN(C)C(=O)c1sc(-c2cccc3ccccc23)nc1C | < 5.00 | < 5.00 | 0.9 | 7.85 | 28% | 7%
CCn1nc(-c2cccc3ccccc23)cc1-c1nccn1C | < 5.00 | < 5.00 | 0.8 | 7.43 to 7.57 | 5% | –
Cc1nc(-c2cccc(Cl)c2Cl)sc1C(=O)N1CCOCC1 | < 5.00 | < 5.00 | – | < 5.00 | – | –
O=C(c1csc(-c2cccc(Cl)c2Cl)n1)N1CC2CC1CO2 (stereo not given) | < 5.00 | < 5.00 | 0.8 | 6.50 to 6.89 | – | –
O=C(c1csc(-c2cccc(Cl)c2F)n1)N1CCOCC1 | < 5.00 | < 5.00 | 0.3 | 5.62 to 5.90 | – | –
Cn1ccnc1-c1cc(-c2cccc3ccccc23)nn1C | < 5.00 | 6.90 to 7.03 | 0.9 | 7.06 to 7.24 | 15% | –
CCn1nc(-c2cccc3ccccc23)cc1-c1cccnn1 | < 5.00 | 6.05 | 1.2 | 7.82 | 17% | –
CCn1nc(-c2cccc3ccccc23)cc1-c1nnnn1C | < 5.30 | 5.60 to 5.74 | 0.6 | 6.35 | 4% | –
CCn1nc(-c2cccc3ccccc23)cc1-c1ccnn1C | < 5.00 | < 5.00 | 0.3 | 5.30 to 5.46 | – | –
O=C(c1csc(-c2cccc(Cl)c2Cl)n1)N1CCCOCC1 | < 5.00 | < 5.00 | 0.5 | 6.13 to 6.49 | – | –
O=C(c1nc(-c2cccc(Cl)c2Cl)cs1)N1CCOCC1 | < 5.00 | < 5.00 | 0.8 | 7.42 to 7.74 | – | –
O=C(c1csc(-c2cccc(Cl)c2Cl)n1)N1CCC(O)CC1 | < 5.00 | < 5.00 | 0.7 | 6.08 to 6.17 | – | –
CCn1nc(-c2cccc3ccccc23)cc1-c1cncn1C | < 5.00 | < 5.00 | 0.2 | 5.36 to 5.41 | – | –
CCn1nc(-c2ccnc3ccccc23)cc1-c1cccnn1 | < 5.00 | < 5.00 | 0.6 | 6.40 to 6.50 | – | –
CCn1nc(-c2cncc3ccccc23)cc1-c1cccnn1 | < 5.00 | < 5.00 | 0.7 | 6.28 | – | –
CCn1nc(-c2nccc3ccccc23)cc1-c1cccnn1 | < 5.00 | < 5.00 | 0.8 | 6.29 to 6.54 | – | –
O=C(c1nnn(-c2cccc3ccccc23)n1)N1CCC(CO)CC1 | < 5.00 | < 5.00 | 0.3 | 5.00 to 5.39 | – | –
Cc1nc(-c2cccc3ccccc23)n(C)c1C(=O)N1CCC(CO)CC1 | < 5.00 | < 5.00 | 0.4 | 5.73 | – | –
Cn1cc(-c2cccc3ccccc23)nc1C(=O)N1CCC(CO)CC1 | < 5.00 | < 5.00 | 0.7 | 5.45 to 5.74 | – | –
Cc1cccc(-c2nc(C(=O)N3CCOCC3)cs2)c1C | < 5.00 | < 5.00 | 0.7 | 6.15 to 6.30 | – | –
O=C(c1csc(-c2ccc(Cl)cc2Cl)n1)N1CCOCC1 | < 5.00 | < 5.00 | – | < 5.00 | – | –

SMILES | pEC50 [1] | pEC50 [2] | Intrinsic activity [3] | pEC50 [4] | remaining at 10 min [5] | remaining at 10 min [6]
Cc1nc(-c2cccc3ccccc23)sc1C(=O)N(CCO)C(C)C | < 5.00 | < 5.00 | – | < 5.00 | 28% | 7%
Cc1nc(-c2cccc3ccccc23)sc1C(=O)N(C)C | < 5.00 | < 5.00 | 1 | 7.14 to 7.23 | – | –
CCn1nc(-c2cccc3ccccc23)cc1-c1ncnn1C | < 5.00 | < 5.00 | 0.7 | 6.21 to 6.72 | 4% | –
COCCNC(=O)c1sc(-c2cccc3ccccc23)nc1C | < 5.00 | < 5.00 | – | < 5.00 | – | –
Cn1nc(-c2cccc3ccccc23)cc1-c1cccnn1 | < 5.00 | < 5.30 | 1.2 | 7.40 to 7.60 | 12% | –
Cc1nc(-c2cccc3ccccc23)sc1C(N)=O | < 5.00 | < 5.00 | – | < 5.00 | – | –
O=C(c1csc(-c2ccccc2Cl)n1)N1CCOCC1 | < 5.00 | < 5.00 | 0.1 | 5.34 | – | –
CCn1nc(-c2cccc3ccncc23)cc1-c1cccnn1 | < 5.00 | < 5.00 | 0.7 | 7.37 to 7.89 | 16% | –
Cc1nc(-c2cccc3ccccc23)sc1C(=O)N(C)Cc1ccn(C)n1 | < 5.00 | < 5.00 | 1 | 7.72 to 7.89 | – | –
Cc1cc(-c2cccc3ccccc23)oc1C(=O)N1CCC(CO)CC1 | < 5.00 | < 5.00 | 0.7 | 5.70 to 5.99 | – | –
Cc1sc(-c2cccc3ccccc23)nc1C(=O)N1CCOCC1 | < 5.00 | < 5.00 | 0.3 | 5.56 | – | –
CCn1nc(-c2cccc3ccncc23)cc1-c1ccc(N)nn1 | < 5.30 | < 5.00 | 1.1 | 8.15 | – | –
O=C(c1csc(-c2cccc3ccccc23)n1)N1CCOCC1 | < 5.00 | < 5.00 | 0.6 | 5.93 to 6.12 | – | –
CCn1nc(-c2cccc3ccccc23)cc1-c1ccccn1 | < 5.30 | < 5.30 | 0.8 | 6.21 to 6.24 | – | –
CCn1nc(-c2cccc3cnccc23)cc1-c1cccnn1 | < 5.30 | < 5.30 | 0.7 | 5.80 | – | –
Cc1nc(-c2cccc3ccccc23)sc1C(=O)N1CCNCC1 | < 5.00 | < 5.00 | 0.4 | 5.98 | – | –
Cc1sc(-c2cccc(Cl)c2Cl)nc1C(=O)N1CCOCC1 | < 5.00 | < 5.00 | 0.6 | 5.82 | – | –
CCn1nc(-c2cccc3ncccc23)cc1-c1cccnn1 | < 5.00 | < 5.00 | 0.3 | 5.33 to 5.34 | – | –
O=C(c1nc(-c2cccc3ccccc23)cs1)N1CCOCC1 | < 5.00 | < 5.00 | 0.6 | 5.79 to 6.14 | – | –
O=C(c1csc(-c2cccnc2)n1)N1CCOCC1 | < 5.00 | < 5.00 | – | < 5.00 | – | –
CCn1nc(-c2cccc3ccccc23)cc1-c1ncccn1 | < 5.30 | < 5.30 | 0.4 | 5.72 to 5.77 | – | –
O=C(c1csc(-c2cccc(F)c2Cl)n1)N1CCOCC1 | < 5.00 | < 5.00 | – | < 5.00 | – | –
O=C(c1cnc(-c2cccc(Cl)c2Cl)s1)N1CCOCC1 | < 5.00 | < 5.00 | – | < 5.00 | – | –
O=C(c1csc(-c2cccc(Cl)c2Cl)n1)N1CCCCC1 | < 5.00 | < 5.00 | 0.3 | 5.43 to 5.51 | – | –

— ChEMBL document CHEMBL4011636, “Utilization of an Active Site Mutant Receptor for the Identification of Potent and Selective Atypical 5-HT2C Receptor Agonists” (J Med Chem, 2017)
